Molecules are shown by their SMILES. A value given as a limit tells only on which side of the number the result lay.

The results in this text go back to article PMC7199890 (European journal of medicinal chemistry, 2019).

Assay in all cases: Radioligand binding
The target in assay [1] is hA2AAR (Homo sapiens, UniProt P29274). To be noted: for hA1/hA2A: selectivity ratio of Ki values.
For assay [2], the target named is T1, hA3AR (Homo sapiens, UniProt P0DMS8).
T1 sequence (P0DMS8 1-318): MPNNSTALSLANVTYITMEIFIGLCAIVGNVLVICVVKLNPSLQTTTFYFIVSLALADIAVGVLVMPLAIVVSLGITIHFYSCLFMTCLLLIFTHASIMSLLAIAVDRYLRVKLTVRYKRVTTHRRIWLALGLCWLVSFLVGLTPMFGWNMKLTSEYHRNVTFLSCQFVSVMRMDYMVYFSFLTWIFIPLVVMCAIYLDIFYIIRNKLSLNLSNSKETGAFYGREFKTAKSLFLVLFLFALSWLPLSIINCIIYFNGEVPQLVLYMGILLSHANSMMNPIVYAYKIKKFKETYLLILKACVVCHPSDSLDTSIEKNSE
Conditions: for hA1/hA3 / hA2A/hA3: selectivity ratio of Ki values. A digest of the protocol:
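Displacement of [125I]AB-MECA binding on membranes from CHO cells expressing recombinant hA3AR. […] ADA (3 units/mL) was present during membrane preparation, a 30 min 30 °C preincubation and radioligand incubation. DMSO was ≤2% final. At least six competitor concentrations spanning 3 log units were used. Incubations ended by GF/B filtration and three rinses.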

Assay [3] concerns the target T2, hA1AR (Homo sapiens, UniProt P30542).
T2 sequence (P30542 1-326): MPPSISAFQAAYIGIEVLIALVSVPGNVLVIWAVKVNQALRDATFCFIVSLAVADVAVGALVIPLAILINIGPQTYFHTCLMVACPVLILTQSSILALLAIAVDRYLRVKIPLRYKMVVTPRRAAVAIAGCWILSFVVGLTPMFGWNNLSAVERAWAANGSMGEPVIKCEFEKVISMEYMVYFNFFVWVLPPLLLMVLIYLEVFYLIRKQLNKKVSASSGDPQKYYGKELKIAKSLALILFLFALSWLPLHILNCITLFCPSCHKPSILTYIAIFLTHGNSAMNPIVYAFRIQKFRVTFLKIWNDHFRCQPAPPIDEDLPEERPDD
To be noted: read-out: hA1 % of inhibition. A digest of the protocol: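 Membranes came from CHO cells expressing recombinant hA1AR, labelled with [3H]R-PIA. ADA (3 units/mL) was present during membrane preparation, a 30 min 30 °C preincubation and radioligand incubation. Test compound was dissolved in DMSO and diluted in buffer, DMSO ≤2% final. Incubations ended by GF/B filtration and three buffer rinses. The read-out is % inhibition of specific binding at a single concentration.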

Chain of hA2AAR (P29274 whole entry): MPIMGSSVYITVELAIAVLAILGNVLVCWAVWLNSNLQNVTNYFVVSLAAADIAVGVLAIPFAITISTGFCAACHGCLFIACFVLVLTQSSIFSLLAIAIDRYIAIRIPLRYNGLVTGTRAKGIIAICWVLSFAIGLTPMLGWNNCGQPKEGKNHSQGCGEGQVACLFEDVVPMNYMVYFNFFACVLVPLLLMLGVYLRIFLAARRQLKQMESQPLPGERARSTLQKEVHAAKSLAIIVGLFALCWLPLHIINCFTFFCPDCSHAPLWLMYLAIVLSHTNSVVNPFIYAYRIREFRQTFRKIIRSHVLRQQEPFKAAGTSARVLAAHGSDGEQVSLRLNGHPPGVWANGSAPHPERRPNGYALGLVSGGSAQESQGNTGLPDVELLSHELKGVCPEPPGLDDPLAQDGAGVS

As a reminder, the Ki is a dissociation constant, usually derived from enzyme kinetics or from competition with a known ligand. A low value points to higher affinity. The inhibition is the share of the control response that was lost under treatment. `Cn1cc2c(nc(NC(=O)Nc3ccc(CC(=O)NCCCOCCOCCOCCCNC(=S)Nc4ccc(-c5c6ccc(=O)cc-6oc6cc(O)ccc56)c(C(=O)O)c4)cc3)n3nc(-c4ccco4)nc23)n1` [Compound 18, 5-(3-(1-(4-(3-(2-(furan-2-yl)-8-methyl-8H-pyrazolo[4,3-e] [1,2,4]triazolo[1,5-c]pyrimidin-5-yl)ureido)phenyl)-2-oxo-7,10,13-trioxa-3-azahexadecan-16-yl)thioureido)-2-(6-hydroxy-3-oxo-3H-xanthen-9-yl)benzoate]: in assay [1], the inhibition constant Ki is 91.5 nM and the hA1/hA2A is recorded as more than 109. For the same compound, in assay [2], the Ki worked out at 207 nM, the hA1/hA3 is more than 48 and the hA2A/hA3 turned out to be 0.44. In assay [3], the inhibition at 10 µM turned out to be 32%.
For the compound `Cn1cc2c(nc(NC(=O)Nc3ccc(CC(=O)NCCCNC(=S)Nc4ccc(-c5c6ccc(=O)cc-6oc6cc(O)ccc56)c(C(=O)O)c4)cc3)n3nc(-c4ccco4)nc23)n1` [Compound 14, 5-(3-(3-(2-(4-(3-(2-(furan-2-yl)-8-methyl-8H-pyrazolo[4,3-e][1,2,4]triazolo[1,5-c]pyrimidin-5-yl)ureido)phenyl)acetamido)propyl)thioureido)-2-(6-hydroxy-3-oxo-3H-xanthen-9-yl)benzoate], the hA1/hA2A in assay [1] is more than 96. In assay [2], the hA1/hA3 is given as more than 96 and the hA2A/hA3 came out at 1. Further, the inhibition at 10 µM in assay [3] was determined as 27%.
As for `Cn1cc2c(nc(NC(=O)Nc3ccc(CC(=O)NCCCCCNC(=S)Nc4ccc(-c5c6ccc(=O)cc-6oc6cc(O)ccc56)c(C(=O)O)c4)cc3)n3nc(-c4ccco4)nc23)n1` [Compound 16, 5-(3-(5-(2-(4-(3-(2-(furan-2-yl)-8-methyl-8H-pyrazolo[4,3-e][1,2,4]triazolo[1,5-c]pyrimidin-5-yl)ureido)phenyl)acetamido)pentyl)thioureido)-2-(6-hydroxy-3-oxo-3H-xanthen-9-yl)benzoate], in assay [1], the hA1/hA2A is recorded as more than 94. In assay [2], the hA1/hA3 is on record as more than 103 and the hA2A/hA3 was 1.1. Also, the inhibition at 10 µM in assay [3] stood at 21%.
